For data set [1], the target named is T1, ATP-dependent translocase ABCB1 (Homo sapiens, UniProt P08183). In words: Inhibition of human Pgp in anthracycline-resistant K562 cells assessed as drug level causing half maximal increase in nuclear concentration of pirarubicin. As to conditions: read-out: Activity. It counts as cell-based.
Data set [2] addresses T1, ATP-dependent translocase ABCB1. The data set is described as follows: Inhibition of human Pgp in anthracycline-resistant K562 cells assessed as drug level causing maximal increase in nuclear concentration of pirarubicin relative to control. It counts as cell-based. A digest of the protocol:
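Anthracycline-resistant erythroleukemia K562 cells were incubated with pirarubicin, and its uptake was followed by continuous spectrofluorometry (λex 480 nm, λem 590 nm). R is the fractional increase in nuclear pirarubicin with inhibitor: 0 without inhibitor, 1 when it equals sensitive cells. Rmax is the maximal achievable increase. [I]0.5 is the inhibitor concentration giving R = 0.5.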

T1 sequence (P08183 whole entry): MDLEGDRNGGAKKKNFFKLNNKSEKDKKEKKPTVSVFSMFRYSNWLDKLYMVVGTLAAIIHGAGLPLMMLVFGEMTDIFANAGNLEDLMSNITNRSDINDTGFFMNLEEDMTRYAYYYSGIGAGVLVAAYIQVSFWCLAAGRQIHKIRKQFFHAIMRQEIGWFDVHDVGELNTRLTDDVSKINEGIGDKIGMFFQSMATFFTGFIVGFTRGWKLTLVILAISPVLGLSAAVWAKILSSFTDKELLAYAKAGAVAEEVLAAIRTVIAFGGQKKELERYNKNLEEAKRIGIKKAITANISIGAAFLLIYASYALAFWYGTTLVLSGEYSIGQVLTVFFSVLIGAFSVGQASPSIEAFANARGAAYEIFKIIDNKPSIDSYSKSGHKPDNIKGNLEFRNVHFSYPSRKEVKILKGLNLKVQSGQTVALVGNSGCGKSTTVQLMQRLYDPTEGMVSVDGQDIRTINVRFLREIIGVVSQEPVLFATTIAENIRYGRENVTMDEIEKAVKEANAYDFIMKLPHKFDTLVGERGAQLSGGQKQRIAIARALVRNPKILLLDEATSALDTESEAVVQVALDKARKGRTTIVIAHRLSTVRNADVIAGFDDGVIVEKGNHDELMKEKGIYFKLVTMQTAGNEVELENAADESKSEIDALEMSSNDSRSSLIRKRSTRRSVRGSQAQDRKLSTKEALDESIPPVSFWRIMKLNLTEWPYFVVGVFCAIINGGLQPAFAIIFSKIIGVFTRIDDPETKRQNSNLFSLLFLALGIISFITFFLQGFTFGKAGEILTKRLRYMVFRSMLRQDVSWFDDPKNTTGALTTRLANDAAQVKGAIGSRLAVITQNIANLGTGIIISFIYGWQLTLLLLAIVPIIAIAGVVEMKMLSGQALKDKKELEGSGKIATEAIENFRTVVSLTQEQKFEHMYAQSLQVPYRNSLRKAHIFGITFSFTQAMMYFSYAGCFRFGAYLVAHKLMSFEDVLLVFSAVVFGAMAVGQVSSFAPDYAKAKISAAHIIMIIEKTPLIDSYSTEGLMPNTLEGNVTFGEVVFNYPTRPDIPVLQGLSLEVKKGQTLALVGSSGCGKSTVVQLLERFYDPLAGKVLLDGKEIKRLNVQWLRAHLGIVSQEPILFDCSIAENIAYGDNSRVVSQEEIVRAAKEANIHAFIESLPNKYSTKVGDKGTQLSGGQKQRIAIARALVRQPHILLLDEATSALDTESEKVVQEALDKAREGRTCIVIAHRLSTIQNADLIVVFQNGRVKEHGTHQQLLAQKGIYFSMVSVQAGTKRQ

`COc1cc(C(=O)OCCCN(C)CCCOC(=O)c2c3ccccc3cc3ccccc23)cc(OC)c1OC`: the IC50 in data set [1] was found to be 280 nM. Besides, the Activity in data set [2] is 0.71.
For `COc1cc(/C=C/C(=O)OC2CCC(N(C)C3CCC(OC(=O)c4cc(OC)c(OC)c(OC)c4)CC3)CC2)cc(OC)c1OC` (stereo in doubt) the same measures were 320 nM and 0.81.
The matching figures for `COc1cc(/C=C/C(=O)OCCCN(C)CCCOC(=O)c2cc(OC)c(OC)c(OC)c2)cc(OC)c1OC`: 600 nM and 0.9.
Turning to `COc1cc(C(=O)OC2CCC(N(C)C3CCC(OC(=O)c4c5ccccc5cc5ccccc45)CC3)CC2)cc(OC)c1OC` (mixture of isomers; trans), the IC50 in data set [1] came to 160 nM. Further, the Activity in data set [2] worked out at 0.78.
The matching figures for `COc1cc(C(=O)OC2CCC(N(C)C3CCC(OC(=O)c4c5ccccc5cc5ccccc45)CC3)CC2)cc(OC)c1OC` (trans isomer): 300 nM and 0.88.
Consider `COc1cc(C(=O)OC2CCC(N(C)C3CCC(OC(=O)c4c5ccccc5cc5ccccc45)CC3)CC2)cc(OC)c1OC` (mixture of isomers; cis), for which the IC50 in data set [1] came to 300 nM. The Activity in data set [2] came out at 0.95.
For `COc1cc(/C=C/C(=O)OC2CCC(N(C)C3CCC(OC(=O)c4cc(OC)c(OC)c(OC)c4)CC3)CC2)cc(OC)c1OC` (mixture of isomers; trans) the same measures were 10 nM and 0.98.
For `COc1cc(/C=C/C(=O)OC2CCC(N(C)C3CCC(OC(=O)c4cc(OC)c(OC)c(OC)c4)CC3)CC2)cc(OC)c1OC` (mixture of isomers; cis) the same measures were 90 nM and 0.85.
For `COc1cc(/C=C/C(=O)OC2CCC(N(C)C3CCC(OC(=O)c4cc(OC)c(OC)c(OC)c4)CC3)CC2)cc(OC)c1OC` (cis isomer) the same measures were 30 nM and 0.8.
With `COc1cc(C(=O)OC2CCC(N(C)C3CCC(OC(=O)c4c5ccccc5cc5ccccc45)CC3)CC2)cc(OC)c1OC` (stereo in doubt), the IC50 in data set [1] stood at 180 nM. The Activity in data set [2] came out at 0.79.

The record behind these values is ChEMBL document CHEMBL1140608 (J Med Chem, 2007).
